This is an account of results in ChEMBL document CHEMBL4373680, “Small antibacterial molecules highly active against drug-resistant Staphylococcus aureus” (Medchemcomm, 2019).

A value given as a limit tells only on which side of the number the result lay.

One series relates to Pseudomonas aeruginosa. As to the kind of experiment: Antibacterial activity against Pseudomonas aeruginosa MTCC 424 after 24 hrs by tecan plate reader analysis. In kind it is functional. In short, it runs like this:
(§1)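 Broth microdilution MIC. Glycerol stocks grown on MacConkey agar 24 h at 37 °C, then a single colony in nutrient broth 6 h to mid-log (~10⁸ CFU/mL). Cells diluted to 10⁵ CFU/mL in Mueller Hinton broth and added to two-fold compound dilutions. Incubated 24 h at 37 °C, OD600 read. Triplicate wells, experiment run twice.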

Series [1] in a line: Hemolytic activity in human erythrocytes after 1 hr. In kind it is ADME, cell-based, Erythrocyte. A digest of the protocol:
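Heparinized donor blood. Erythrocytes washed three times in PBS and resuspended to 5 vol%, then mixed 3:1 with compound serially diluted in water. Incubated 1 h at 37 °C and centrifuged. Supernatant A540 read; % hemolysis relative to water and 0.1 vol% Triton-X controls.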

The subject of a further series is Escherichia coli. As to the kind of experiment: Antibacterial activity against Escherichia coli MTCC 443 after 24 hrs by tecan plate reader analysis. It is filed as functional. A digest of the protocol:
as §1

For a further series, the system named is Acinetobacter baumannii. In words: Antibacterial activity against Acinetobacter baumannii MTCC 1425 after 24 hrs by tecan plate reader analysis. In kind it is functional. A digest of the protocol:
as §1

A further series concerns Staphylococcus aureus. As to the kind of experiment: Antibacterial activity against methicillin-resistant Staphylococcus aureus ATCC 33591 after 24 hrs by tecan plate reader analysis. In kind it is functional. The following applies: ATCC 33591, 24 h. A digest of the protocol:
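Colony grown 24 h on NB agar at 37 °C, then 6 h in nutrient broth to mid-log (10⁸ CFU/mL by drop plating), diluted to 10⁵ CFU/mL in Mueller Hinton broth; added 9:1 to two-fold serial compound dilutions in MHB. Incubated 24 h, 37 °C; OD600 read. Triplicate per concentration, experiment run twice; MIC taken from the range of triplicate OD values.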

Another series has as its system Klebsiella pneumoniae. In words: Antibacterial activity against Klebsiella pneumoniae ATCC 700603 after 24 hrs by tecan plate reader analysis. In kind it is functional. A digest of the protocol:
as §1

Where [2] appears, read: Klebsiella pneumoniae, 700603, 24 h.

As a reminder, the MIC is the least concentration at which growth counts as inhibited. What is called HC50 is the concentration giving 50% haemolysis.

In the case of `CCCCCCCCCCNC(=O)C[N+](C)(CCO)CCCCCCCCCCCC[N+](C)(CCO)CC(=O)NCCCCCCCCCC.[Br-].[Br-]` (stereo not drawn), the MIC turned out to be 32 µg/mL against Pseudomonas aeruginosa (MTCC 424, 24 h); 4 µg/mL in the series with Escherichia coli (MTCC 443, 24 h); 2 µg/mL against Acinetobacter baumannii (MTCC 1425, 24 h); 2 µg/mL against Staphylococcus aureus; 16 µg/mL against Klebsiella pneumoniae (setting [2]). In series [1], this compound displayed a concentration for 50% haemolysis (HC50) at 1 h of 16 µg/mL.

For `CCCCCCNC(=O)C[N+](C)(CCO)CCCCCCCC[N+](C)(CCO)CC(=O)NCCCCCC.O=C([O-])C(F)(F)F.O=C([O-])C(F)(F)F` (stereo not drawn), the minimal inhibitory concentration (MIC) was above 256 µg/mL with Pseudomonas aeruginosa (MTCC 424, 24 h); 256 µg/mL against Escherichia coli (MTCC 443, 24 h); above 256 µg/mL with Acinetobacter baumannii (MTCC 1425, 24 h); 128 µg/mL in the series on Staphylococcus aureus; above 256 µg/mL with Klebsiella pneumoniae (setting [2]). Also, the HC50 at 1 h in series [1] was above 1020 µg/mL.

For `CCCCCCCCNC(=O)C[N+](C)(CCO)CCCCCCCC[N+](C)(CCO)CC(=O)NCCCCCCCC.[Br-].[Br-]` (stereo not drawn), the MIC was 16 µg/mL in the series on Pseudomonas aeruginosa (MTCC 424, 24 h); 1 to 2 µg/mL with Escherichia coli (MTCC 443, 24 h); 8 µg/mL against Acinetobacter baumannii (MTCC 1425, 24 h); 0.5 to 1 µg/mL in the series with Staphylococcus aureus; 8 µg/mL in the series on Klebsiella pneumoniae (setting [2]). Also, the HC50 at 1 h in series [1] was determined as 61 µg/mL.

Turning to `CCCCCCCCNC(=O)C[N+](C)(CCO)CCCCCCCCCCCC[N+](C)(CCO)CC(=O)NCCCCCCCC.[Br-].[Br-]` (stereo not drawn), the minimal inhibitory concentration (MIC) is 4 µg/mL in the series with Pseudomonas aeruginosa (MTCC 424, 24 h); 0.5 to 1 µg/mL in the series on Escherichia coli (MTCC 443, 24 h); 2 µg/mL against Acinetobacter baumannii (MTCC 1425, 24 h); 0.25 µg/mL against Staphylococcus aureus; 2 µg/mL with Klebsiella pneumoniae (setting [2]). In series [1], this compound displayed an HC50 at 1 h of 12 µg/mL.

As for `CCCCCCCCCCCCNC(=O)C[N+](C)(CCO)CCCCCCCC[N+](C)(CCO)CC(=O)NCCCCCCCCCCCC.[Br-].[Br-]` (stereo not drawn), the MIC in the series with Pseudomonas aeruginosa (MTCC 424, 24 h) is 64 to 128 µg/mL; against Escherichia coli (MTCC 443, 24 h), 32 µg/mL; in the series on Acinetobacter baumannii (MTCC 1425, 24 h), 4 µg/mL; against Staphylococcus aureus, 2 µg/mL; in the series with Klebsiella pneumoniae (setting [2]), 64 µg/mL. The compound further registered an HC50 at 1 h in series [1] of 29 µg/mL.

For the compound `CCCCCCCCCCNC(=O)C[N+](C)(CCO)CCC[N+](C)(CCO)CC(=O)NCCCCCCCCCC.[Br-].[Br-]` (stereo not drawn), the minimal inhibitory concentration (MIC) was 2 µg/mL against Pseudomonas aeruginosa (MTCC 424, 24 h); 1 µg/mL with Escherichia coli (MTCC 443, 24 h); 2 µg/mL against Acinetobacter baumannii (MTCC 1425, 24 h); 1 µg/mL against Staphylococcus aureus; 4 µg/mL against Klebsiella pneumoniae (setting [2]). For the same compound, the HC50 at 1 h in series [1] came out at 34 µg/mL.

On to `CCCCCCCCCCCCNC(=O)C[N+](C)(CCO)CCC[N+](C)(CCO)CC(=O)NCCCCCCCCCCCC.[Br-].[Br-]` (stereo not drawn), for which the MIC against Pseudomonas aeruginosa (MTCC 424, 24 h) was 64 to 128 µg/mL; in the series with Escherichia coli (MTCC 443, 24 h) it was 16 µg/mL; with Acinetobacter baumannii (MTCC 1425, 24 h), 8 µg/mL; in the series on Staphylococcus aureus, 2 µg/mL; against Klebsiella pneumoniae (setting [2]), 128 to 256 µg/mL. In series [1], the HC50 at 1 h came to 37 µg/mL.

With COLISTIN, the MIC in the series on Pseudomonas aeruginosa turned out to be 1 µg/mL; against Escherichia coli it was 1 µg/mL; in the series on Acinetobacter baumannii, 0.5 µg/mL; in the series on Klebsiella pneumoniae, 1 µg/mL.

Regarding `CCCCCCCCNC(=O)C[N+](C)(CCO)CCCCCCCCCC[N+](C)(CCO)CC(=O)NCCCCCCCC.[Br-].[Br-]` (stereo not drawn), the minimum inhibitory concentration (MIC) was 4 µg/mL against Pseudomonas aeruginosa (MTCC 424, 24 h); 0.5 µg/mL with Escherichia coli (MTCC 443, 24 h); 4 µg/mL against Acinetobacter baumannii (MTCC 1425, 24 h); 0.25 to 0.5 µg/mL in the series on Staphylococcus aureus; 4 µg/mL against Klebsiella pneumoniae (setting [2]). The compound also displayed an HC50 at 1 h in series [1] of 28 µg/mL.

Regarding `CCCCCCCCCCNC(=O)C[N+](C)(CCO)CCCCCC[N+](C)(CCO)CC(=O)NCCCCCCCCCC.[Br-].[Br-]` (stereo not drawn), the MIC in the series on Pseudomonas aeruginosa (MTCC 424, 24 h) was 4 µg/mL; in the series on Escherichia coli (MTCC 443, 24 h), 1 µg/mL; against Acinetobacter baumannii (MTCC 1425, 24 h), 2 µg/mL; against Staphylococcus aureus it was 0.5 µg/mL; with Klebsiella pneumoniae (setting [2]), 2 to 4 µg/mL. Moreover, in series [1], the 50% haemolytic concentration (HC50) at 1 h was 31 µg/mL.
